Source: PubChem
M4 antag – human M4 muscarinic receptor antagonists, primary screen, CHO cells, Fluo-8 calcium fluorescence. Muscarinic acetylcholine receptor M4 (Homo sapiens), P08173. CHO-hM4 cells, ACh EC80. inhibition, % at 3 µM. 0.73% of 360,000 active;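 active means inhibition above its plate's cutoff, the mean inhibition of sample wells plus 3 SD, cut at about 27% in these data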;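 further: 0% = acetylcholine EC80 with DMSO and 100% = DMSO without agonist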
Target sequence (P08173 whole entry, looked up): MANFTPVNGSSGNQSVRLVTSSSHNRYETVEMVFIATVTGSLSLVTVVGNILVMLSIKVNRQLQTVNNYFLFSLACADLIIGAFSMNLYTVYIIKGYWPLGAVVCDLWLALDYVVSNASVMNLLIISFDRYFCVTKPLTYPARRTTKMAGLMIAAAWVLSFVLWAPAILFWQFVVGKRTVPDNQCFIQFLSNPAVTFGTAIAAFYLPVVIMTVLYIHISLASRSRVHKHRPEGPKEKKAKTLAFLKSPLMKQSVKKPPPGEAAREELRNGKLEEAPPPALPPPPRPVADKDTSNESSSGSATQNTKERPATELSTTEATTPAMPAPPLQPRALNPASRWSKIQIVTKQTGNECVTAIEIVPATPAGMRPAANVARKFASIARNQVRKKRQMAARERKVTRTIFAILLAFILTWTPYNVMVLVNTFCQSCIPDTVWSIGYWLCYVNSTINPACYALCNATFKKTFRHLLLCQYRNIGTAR
M5 antag – human M5 muscarinic receptor antagonists, primary screen, CHO cells, Fluo-8 calcium fluorescence; 0.59% of 360,000 active; Muscarinic acetylcholine receptor M5 (Homo sapiens), P08912; inhibition, % at 3 µM; CHO-hM5 cells, ACh EC80; AID 624040, 2012;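 active means inhibition above a per-plate cutoff, the mean of that plate's test compounds plus 3 SD, cut at about 27% in these data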;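 further: 0% = acetylcholine EC80 with DMSO and 100% = DMSO without agonist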
CHRM4 agonist – human M4 muscarinic receptor agonists, primary screen, CHO-K1 cells, Fluo-8 calcium fluorescence; Muscarinic acetylcholine receptor M4 (Homo sapiens), P08173; CHO-K1 hM4/Gqi5; vehicle 0%, full acetylcholine response 100%; activation, % at 3 µM; 0.14% of 360,000 active;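 active means activation above the run mean over all test wells plus 3 SD, cut at about 32% in these data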;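 further: peak over basal fluorescence ratio per well then scaled between controls; 0% = DMSO wells and 100% = acetylcholine at EC100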
CHRM5 PAM – human M5 muscarinic receptor positive allosteric modulators, primary screen, CHO-K1 cells, Fluo-8 calcium fluorescence; Muscarinic acetylcholine receptor M5 (Homo sapiens), P08912; CHO-K1 hM5, ACh EC20 PAM; 0% = ACh EC20, 100% = ACh EC100; activation, % at 3 µM; 0.3% of 360,000 active;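 active means activation above the run cutoff, the mean activation of all test compounds plus 3 SD, cut at about 18% in these data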
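System: CHO-K1 cell line with stable human muscarinic M5 receptor expression | Also added: EC20 acetylcholine as agonist stimulus | Compound: One concentration, 3 µM final (nominal) | Timing: Fluo-8 loading 80 min at 37 °C plus 30 min room temperature | Measured by: Fluo-8 calcium dye fluorescence, kinetic read | Read-out basis: % activation, ACh-normalized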
CHRM5 agonist – human M5 muscarinic receptor agonists, primary screen, CHO-K1 cells, Fluo-8 calcium fluorescence; Muscarinic acetylcholine receptor M5 (Homo sapiens), P08912; CHO-K1 hM5 cells; 0% DMSO wells, 100% maximal acetylcholine response; activation, % at 3 µM; 0.19% of 360,000 active; AID 624037, 2012;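 active means activation above the run's mean over test compounds plus 3 SD, cut at about 23% in these data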;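 further: signal is peak over basal fluorescence ratio across the kinetic read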
CHRM4 PAM – human M4 muscarinic receptor positive allosteric modulators, primary screen, CHO-K1 cells, Fluo-8 calcium fluorescence | CHO-K1 hM4/Gqi5, ACh EC20; 0% = ACh EC20, 100% = maximal ACh | 0.4% of 360,000 active | activation, % at 3 µM | Muscarinic acetylcholine receptor M4 (Homo sapiens), P08173;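 active means activation above its plate's cutoff, the mean activation of sample wells plus 3 SD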
The depositor's hits bear a star. Shown are actives, neighbours in structure and some others; about 1.8% of the full set was active somewhere.

SMILES | M4 antag | M5 antag | CHRM4 agonist | CHRM5 PAM | CHRM5 agonist | CHRM4 PAM
N#Cc1ccc(-c2nc3c4ccccc4ccn3c2CC2CCCCC2)cc1 | 3 | 7 | -1 | 1 | 1 | -4
COc1ccc(-c2csc(C(O)c3ccc(F)cc3)n2)cc1 (stereo not given) | -4 | -1 | 47* | -11 | 9 | -11
Cc1c(CCOC(=O)C23CC4(C)CC(C)(CC(C)(C4)C2)C3)sc[n+]1CC(=O)c1ccccc1 | 9 | 16 | 0 | -17 | -10 | -12
Cc1sc2ncnc(N/N=C/c3ccccc3O)c2c1C | -20 | -3 | 1 | 0 | 0 | 30*
CC(=O)O[C@]1(C(C)=O)CC[C@H]2[C@@H]3C=C(C)C4=CC(=O)CC[C@@H]4[C@H]3CC[C@@]21C | 17 | 6 | 1 | -6 | -1 | -10
CCOc1cc(/C=C2\SC(=S)N(C(C(=O)O)c3ccccc3)C2=O)ccc1O (stereo not given) | 10 | 14 | 52* | -24 | 61* | -28
CN(C)CCOC(c1ccccc1)c1ccccc1 (tested in a mixture with another compound) | 37* | 53* | 1 | -18 | -1 | -17
CC(C)CN=Cc1c(O)c([N+](=O)[O-])cc2oc3c(c12)CCCC3 | 8 | -1 | -2 | 4 | 3 | 17
On1ccccc1=S | 31* | 23 | 3 | -2 | 3 | 0
COc1cccc(/C=C/C(=O)OCCN2C(=O)c3ccccc3C2=O)c1 | -17 | 4 | 14 | -10 | 0 | -7
NC(=O)N/N=C/c1ccc([N+](=O)[O-])o1 | 0 | 1 | 1 | -3 | 1 | -2
CCOc1ccc(S(=O)(=O)NCCc2cn3ccccc3n2)cc1 | -2 | 12 | 2 | 3 | -5 | 16*
CC(=O)NC(c1ccccc1)c1cc([N+](=O)[O-])c2cccnc2c1O (stereo not given) | -5 | -13 | 1 | 22* | 3 | 6
Cc1cc(OCCCN2CCC(C(O)(c3ccccc3)c3ccccc3)CC2)ccc1Br | 29* | 10 | 17 | -17 | -2 | -10
COc1ccc(C(=O)NC(=S)Nc2ccc(N3CCN(C(C)=O)CC3)cc2)cc1[N+](=O)[O-] | 8 | 7 | 3 | -5 | 2 | 12
O=C(Nc1ccc(N2CCN(c3ccc(C(F)(F)F)cn3)CC2)nc1)c1cccs1 | -4 | 9 | 0 | -3 | 0 | 5
COCOc1ccc(-c2ncc(OC)nc2NC(=O)c2cc(C)oc2C)cc1 | 1 | -4 | 0 | -1 | 1 | -4
CC(=O)c1ccc(S(=O)(=O)N2CCN(CC(=O)Nc3ccnn3C3CCCC3)CC2)cc1 | 2 | 6 | 5 | 6 | 2 | 5
CCc1ccc(NC(=O)C2(C)Cc3ccccc3C(=O)O2)cc1 (stereo not given) | -4 | -4 | 2 | -8 | -3 | 3
c1ccc2c(CN3CCSCC3)cccc2c1 | -13 | 1 | -2 | 6 | 1 | 1
COc1ccc(C2=NOC3(CC(=O)N(c4ccc(F)cc4)C3=O)C2)cc1 (stereo not given) | -18 | -17 | 2 | 14 | 7 | 35*
COc1ccc(/C=C\C(=O)O[C@@H]2C(O)C(O[C@@H]3OC(C)[C@H](O[C@@H]4OCC(O[C@H]5O[C@H](CO)[C@@H](O)C(O)C5O)C(O)C4O)C(O)C3O)[C@H](OC(=O)[C@]34CCC(C)(C)C[C@@H]3C3=CCC5[C@@]6(C)CC(O)C(O[C@@H]7OC(CO)C(O)[C@H](O)[C@H]7O)[C@@](C)(C(=O)O)C6CC[C@@]5(C)[C@]3(CO)CC4)O[C@H]2C)cc1 (stereo not given in full) | 79* | 48* | 147* | -27 | 50* | -14
COc1ccc2sc(-c3ccc(S(C)(=O)=O)cc3)c(C#CCO)c2c1 | 6 | 17 | 7 | -16 | 2 | -2
COc1cc(O)oc1C=Nc1ccc(Cl)cc1 | -17 | 0 | 1 | -4 | -3 | 17*
O=C(OCc1ccccc1)/C(=C/c1ccc(Cl)cc1)NC(=O)c1ccccc1Cl | 9 | 16 | 1 | 5 | 2 | 21
SMILES | M4 antag | M5 antag | CHRM4 agonist | CHRM5 PAM | CHRM5 agonist | CHRM4 PAM
CCCCCCCCCCOC(=O)Cn1c(COc2ccccc2OC)[n+](C)c2ccccc21 | 58* | 45* | 7 | -30 | -25 | -16
CCCCn1nnnc1C(c1cc2ccccc2o1)N(C)Cc1ccc(Cl)cc1 (stereo not given) | 8 | -11 | 1 | -3 | -1 | -10
N#Cc1ccc(N2CCN(C(=O)c3cccc(F)c3)CC2)c(F)c1 | -21 | 2 | 8 | -6 | 4 | 16*
FC(F)Oc1ccc(NC(=S)NC2CCSc3ccccc32)cc1 (stereo not given) | 60* | 43* | 17 | -18 | 0 | -19
COc1cccc(CN2CCNC(=O)C2CC(=O)N(C)CC2CCOCC2)c1OC (stereo not given) | -19 | -10 | 2 | 2 | -1 | 3
Cc1ccc(-c2nc3c(Cl)cc(C(F)(F)F)cn3c2Cc2ccccc2C(F)(F)F)cc1 | -9 | -3 | 1 | -1 | -1 | 18
O=C(NC(=S)NNC(=O)c1cccs1)c1ccccc1 | 12 | 27* | 1 | -11 | -3 | -2
CN(Cc1cccnc1)C(=O)c1cc(COc2ccc3c(c2)CCCC3)on1 | 0 | 33* | 15 | -18 | -1 | -12
CCc1nc2c(OCCc3cccc(OC)c3)cccn2c1N(C)C(=O)c1cccs1 | -2 | 15 | 1 | -2 | -2 | 2
Cc1nc2ccccc2n1CC(=O)NCCN1CCOCC1 | 32* | 0 | 1 | 1 | 1 | 28
COc1cccc(C(C(=O)NC2CCCC2)N2CCN(c3cc(C)nc4ccccc34)CC2)c1OC (stereo not given) | 6 | -5 | 3 | 10 | -3 | -8
Cc1ccc(S(=O)(=O)N2CCOCC2)cc1C(=O)N1C(=O)c2cccc(N)c2C1=O | -26 | -5 | 1 | 3 | -1 | 27*
N#Cc1c(Cc2cccc3ccccc23)nn(CCO)c1N | 3 | 6 | 1 | 7 | 1 | 25*
COc1ccc(C(=O)Nc2c(N)nc(SCC(=O)Nc3ccc(NC(C)=O)cc3)[nH]c2=O)cc1 | -6 | 8 | 1 | -8 | -2 | 8
C=C1C2=C(C(=O)N1OC)[C@@H](O)[C@@](C)(O)[C@@H](CCCCC)O2 | -17 | -5 | 0 | 5 | 1 | 22*
